Source: ChEMBL document CHEMBL1156174, “Antiproliferative activity of synthetic naphthoquinones related to lapachol. First synthesis of 5-hydroxylapachol” (Bioorg Med Chem, 2010)

How the values were obtained:
T47D = experiment: Growth inhibition of human T47D cells after 48 hrs by sulforhodamine B assay; type: functional
Procedure, shortened: (§1)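 Cells in RPMI 1640 with 5% heat-inactivated FCS and 2 mM L-glutamine at 37 °C, 5% CO2. Seeded per well: 7500 (HBL-100, SW1573), 15,000 (A2780, HeLa, T47D) or 20,000 (WiDr). Drug added day 1 in triplicate dilutions (DMSO 0.25% v/v) for 48 h. Cells fixed with cold TCA, 60 min, 4 °C, then SRB stained and read at 492 nm. NCI percentage-growth formulas used; GI50 taken at PG +50.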

HeLa = experiment: Growth inhibition of human HeLa cells after 48 hrs by sulforhodamine B assay; type: functional; procedure, shortened: as §1
WiDr = experiment: Growth inhibition of human WiDr cells after 48 hrs by sulforhodamine B assay; type: functional; procedure, shortened: as §1
HBL-100 = experiment: Growth inhibition of human HBL100 cells after 48 hrs by sulforhodamine B assay; type: functional; settings: HBL-100, 48 h; procedure, shortened: as §1
A2780 = experiment: Growth inhibition of human A2780 cells after 48 hrs by sulforhodamine B assay; type: functional; settings: A2780, 48 h; procedure, shortened: as §1
SW1573 = experiment: Growth inhibition of human SW1573 cells after 48 hrs by sulforhodamine B assay; type: functional; settings: SW1573, 48 h; procedure, shortened: as §1
Artemia salina = experiment: Toxicity in Artemia salina; type: organism-based; settings: in vivo

| Compound | GI50 (T47D) | GI50 (HeLa) | GI50 (A2780) | GI50 (SW1573) | GI50 (WiDr) | GI50 (HBL-100) | Activity (Artemia salina) |
| --- | --- | --- | --- | --- | --- | --- | --- |
| O=C1C=CC(=O)c2c(O)cccc21 [JUGLONE] | 77 µM | 89 µM | 64 µM | 50 µM | 81 µM | 66 µM | – |
| CN(C)C1=CC(=O)c2cccc(O)c2C1=O | 34 µM | 7.1 µM | 2.4 µM | 5.3 µM | 17 µM | 5.7 µM | – |
| COC1=C(CC=C(C)C)C(=O)c2c(OC)cccc2C1=O | 45 µM | 18 µM | 21 µM | 5.8 µM | 28 µM | 17 µM | – |
| CC(C)(O[N+](=O)[O-])C1CC2=C(O1)C(=O)c1cccc(O)c1C2=O (centres undefined) | 23 µM | 2.2 µM | 2.2 µM | 2.8 µM | 18 µM | 2.8 µM | – |
| CC(C)=CCOC1=C(CC=C(C)C)C(=O)c2cccc(O)c2C1=O | 28 µM | 20 µM | 5.9 µM | 5.1 µM | 22 µM | 20 µM | – |
| CC(C)=CCOC1=CC(=O)c2cccc(O)c2C1=O | 23 µM | 4.5 µM | 2 µM | 7.7 µM | 7.3 µM | 19 µM | – |
| CC(C)=CCOC1=CC(=O)c2c(O)cccc2C1=O | 28 µM | 18 µM | 12 µM | 17 µM | 18 µM | 27 µM | – |
| CC(C)=CCC1=C(O)C(=O)c2ccccc2C1=O [LAPACHOL] | 76 µM | 2.3 µM | 1.9 µM | 34 µM | 36 µM | 7.8 µM | 5 ppm |
| O=C1C=C(O)c2cccc(O)c2C1=O | > 100 µM | 90 µM | 28 µM | 86 µM | > 100 µM | > 100 µM | – |
| O=C1C=C(O)c2c(O)cccc2C1=O | > 100 µM | > 100 µM | > 100 µM | > 100 µM | > 100 µM | > 100 µM | – |
| CC(C)=CCOC1=C(CC=C(C)C)C(=O)c2c(O)cccc2C1=O | 21 µM | 1.9 µM | 1 µM | 4.3 µM | 11 µM | 1.6 µM | – |
| C=CC(C)(C)C1=C(O)C(=O)c2cccc(O)c2C1=O | 27 µM | 28 µM | 26 µM | 36 µM | 31 µM | 31 µM | – |
| CC(C)=CCC1=C(O)C(=O)c2c(O)cccc2C1=O | 30 µM | 2.6 µM | 3.9 µM | 18 µM | 19 µM | 21 µM | – |
| COC1=C(CC=C(C)C)C(=O)c2c(O)cccc2C1=O | 22 µM | 3.5 µM | 1.8 µM | 4.8 µM | 20 µM | 20 µM | – |
| CN(C)C1=CC(=O)c2c(O)cccc2C1=O | 38 µM | 19 µM | 16 µM | 35 µM | 32 µM | 30 µM | – |
| CC1(C)CCC2=C(O1)C(=O)c1ccccc1C2=O [ALPHA-LAPACHONE] | 25 µM | 15 µM | 4 µM | 3.1 µM | 26 µM | 14 µM | – |
| C=CC(C)(C)C1=C(O)C(=O)c2c(O)cccc2C1=O | 30 µM | 24 µM | 21 µM | 3.8 µM | 23 µM | 16 µM | – |

Continued, in another order:

| GI50 (T47D) | GI50 (HeLa) | GI50 (A2780) | GI50 (SW1573) | Compound | GI50 (WiDr) | GI50 (HBL-100) | Activity (Artemia salina) |
| --- | --- | --- | --- | --- | --- | --- | --- |
| 20 µM | 1.8 µM | 2.1 µM | 2.5 µM | CC(C)(O[N+](=O)[O-])C1CC2=C(O1)C(=O)c1ccccc1C2=O (centres undefined) | 4.8 µM | 2.1 µM | – |
| 21 µM | 2.1 µM | 2.6 µM | 1.9 µM | C=C(C)C1CC2=C(O1)C(=O)c1ccccc1C2=O (stereo not drawn) [DEHYDROISO-ALPHA-LAPACHONE] | 2.7 µM | 2.3 µM | – |
| 19 µM | 2.3 µM | 2.4 µM | 4.8 µM | CC1(C)C=CC2=C(O1)C(=O)c1c(O)cccc1C2=O | 19 µM | 3.9 µM | – |
| 2.2 µM | 0.8 µM | 0.82 µM | 0.83 µM | C=C(C)C1CC2=C(O1)C(=O)c1cccc(O)c1C2=O (centres undefined) | 2 µM | 0.94 µM | – |
| 2.5 µM | 1.3 µM | 1.6 µM | 0.4 µM | CC1(C)C2=C(OC1CI)C(=O)c1c(O)cccc1C2=O (centres undefined) | 2 µM | 0.41 µM | – |
| 4 µM | 5.7 µM | 3.1 µM | 2 µM | NC1=CC(=O)c2cccc(O)c2C1=O | 3.5 µM | 2.9 µM | – |
| 21 µM | 12 µM | 3.2 µM | 2.7 µM | CC1(C)CCC2=C(O1)C(=O)c1cccc(O)c1C2=O | 18 µM | 2.6 µM | – |
| 2.3 µM | 0.81 µM | 1.1 µM | 0.76 µM | CC1(C)CCC2=C(O1)c1ccccc1C(=O)C2=O [LAPACHONE] | 2 µM | 0.69 µM | – |
| 8.1 µM | 0.42 µM | 0.57 µM | 0.7 µM | CC(C)=CCC1=C(O)C(=O)c2cccc(O)c2C1=O | 6.3 µM | 0.6 µM | – |
| 1.8 µM | 1.7 µM | 1.7 µM | 1.3 µM | CC1(C)C2=C(OC1CI)C(=O)c1cccc(O)c1C2=O (centres undefined) | 2 µM | 1.9 µM | – |
| 2.3 µM | 2.4 µM | 2.1 µM | 2.3 µM | CC(C)(I)C1CC2=C(O1)C(=O)c1cccc(O)c1C2=O (centres undefined) | 1.9 µM | 2 µM | – |
